The target in experiment [1] is T1, 5-hydroxytryptamine receptor 6 (Homo sapiens, UniProt P50406). Put plainly: Displacement of [3H]LSD from human 5HT6 receptor expressed in HEK cell membranes after 1 hr by liquid scintillation counting analysis. Set-up: species or system HEK293. In a few lines:
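Compounds were made up as 1 mM DMSO stocks and diluted in 20 mM HEPES, 0.1% ascorbic acid, pH 7.4. They were incubated 1 h at 37 °C with [3H]LSD (1 nM final) and membranes (23 µg protein) from HEK cells expressing human 5-HT6. Binding was stopped by filtration through GF/B filters presoaked in 0.1% polyethyleneimine, with three buffer washes, then counted by liquid scintillation. Single determination.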
Background: Displacement assays read how much labelled ligand stays bound in the presence of the test substance.

The target in experiment [2] is T2, 5-hydroxytryptamine receptor 2C (Homo sapiens, UniProt P28335).
T2 sequence (P28335 whole entry): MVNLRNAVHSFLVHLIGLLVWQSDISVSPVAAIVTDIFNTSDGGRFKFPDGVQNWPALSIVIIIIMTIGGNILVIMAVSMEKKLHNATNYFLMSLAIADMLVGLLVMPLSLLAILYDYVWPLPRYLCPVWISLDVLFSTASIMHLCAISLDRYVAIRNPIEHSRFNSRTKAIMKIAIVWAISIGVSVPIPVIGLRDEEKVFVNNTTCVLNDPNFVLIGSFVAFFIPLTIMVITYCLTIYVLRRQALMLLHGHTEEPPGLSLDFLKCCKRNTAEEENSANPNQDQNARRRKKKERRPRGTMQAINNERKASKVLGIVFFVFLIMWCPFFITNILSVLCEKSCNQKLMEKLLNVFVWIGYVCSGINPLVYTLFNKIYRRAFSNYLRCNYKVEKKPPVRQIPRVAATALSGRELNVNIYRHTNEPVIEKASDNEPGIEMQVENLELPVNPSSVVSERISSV
As to the kind of experiment: Displacement of [3H]-mesulergine from human 5HT2C receptor.

For experiment [3], the target named is 5-hydroxytryptamine receptor 2A (Homo sapiens, UniProt P28223). As to the kind of experiment: Displacement of [3H]-ketanserin from human 5HT2A receptor.
Experiment [4] is described as follows: Displacement of [3H]-5-HT from calf 5HT1D receptor. Also noted: species or system Bos taurus.
In experiment [5] the target is 5-hydroxytryptamine receptor 1B (Rattus norvegicus, UniProt P28564). Put plainly: Displacement of [125I]-iodocyanopindolol from rat 5HT1B receptor.
Experiment [6] addresses T3, 5-hydroxytryptamine receptor 1A (Rattus norvegicus, UniProt P19327).
T3 sequence (P19327 whole entry): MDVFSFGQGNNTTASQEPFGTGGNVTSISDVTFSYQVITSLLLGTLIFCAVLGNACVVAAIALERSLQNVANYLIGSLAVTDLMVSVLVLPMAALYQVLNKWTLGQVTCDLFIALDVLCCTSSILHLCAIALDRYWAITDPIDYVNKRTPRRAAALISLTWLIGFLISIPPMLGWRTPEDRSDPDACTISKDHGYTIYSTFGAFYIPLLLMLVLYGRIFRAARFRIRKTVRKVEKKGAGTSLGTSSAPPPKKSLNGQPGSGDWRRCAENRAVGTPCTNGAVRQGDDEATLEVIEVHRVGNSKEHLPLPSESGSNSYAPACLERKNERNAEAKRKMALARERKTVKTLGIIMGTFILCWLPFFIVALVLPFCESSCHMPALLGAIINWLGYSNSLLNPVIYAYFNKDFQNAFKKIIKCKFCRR
Put plainly: Displacement of [3H]-8-OH-DPAT from rat 5HT1A receptor.

Experiment [7] in a line: Displacement of [3H]-GR65630 from 5HT3 receptor in rat/mouse NG108 cells. It counts as cell-based.
The target in experiment [8] is T1, 5-hydroxytryptamine receptor 6. As to the kind of experiment: Agonist activity at human 5HT6 receptor expressed in BHK cells assessed as stimulation of cAMP production after 45 minutes. The class given is functional, cell-based. In a few lines: (§1)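 BHK cells stably transfected with the human 5-HT6 receptor, grown in MEM-α with 10% dialysed heat-inactivated FCS at 37 °C under 5% CO2. Cells were detached with 5 mM EDTA in PBS, seeded at 10,000 cells/well and left to adhere ≥12 h. They were then washed and placed in serum-free MEM-α, exposed to compound for 45 min, washed with PBS, and intracellular cAMP measured by enzyme immunoassay.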
In general terms: Cyclic AMP is a second messenger, typically raised through Gs and lowered through Gi signalling.

Experiment [9] has as its target Sodium-dependent serotonin transporter (Rattus norvegicus, UniProt P31652). As to the kind of experiment: Displacement of [3H]-5-HT from rat SERT.
Experiment [10] addresses T1, 5-hydroxytryptamine receptor 6. As to the kind of experiment: Agonist activity at human 5HT6 receptor expressed in BHK cells assessed as stimulation of cAMP production after 45 minutes relative to control. The class given is functional, cell-based. In a few lines: as §1
Experiment [11] addresses 5-hydroxytryptamine receptor 7 (Homo sapiens, UniProt P34969). As to the kind of experiment: Displacement of [3H]LSD from human 5HT7 receptor.
For experiment [12], the target named is T1, 5-hydroxytryptamine receptor 6. Put plainly: Partial agonist activity at human 5HT6 receptor expressed in BHK cells assessed as stimulation of cAMP production after 45 minutes. It counts as functional, cell-based. In a few lines: as §1
The target of experiment [13] is 5-hydroxytryptamine receptor 4 (Cavia porcellus, UniProt O70528). Put plainly: Displacement of [3H]-GR113808 from guinea pig 5HT4 receptor.
Experiment [14] concerns the target T1, 5-hydroxytryptamine receptor 6. As to the kind of experiment: Partial agonist activity at human 5HT6 receptor expressed in BHK cells assessed as stimulation of cAMP production after 45 minutes relative to control. It counts as functional, cell-based. In a few lines:
as §1

Experiment [15] shares this target. As to the kind of experiment: Displacement of [3H]LSD from human 5HT6 receptor expressed in CHO cell membranes after 1 hr by liquid scintillation counting analysis.
Experiment [16] shares this target. Put plainly: Antagonist activity at human 5HT6 receptor expressed in human HeLa cells assessed as inhibition of 5HT-induced cAMP accumulation relative to control. Set-up: scale not given: the % may be the effect or the level left. The class given is functional, cell-based.

As a reminder, the IC50 is the midpoint of a concentration-inhibition curve. Usually EC50 stands for the concentration giving half of the maximal effect.

Chain of Sodium-dependent serotonin transporter (P31652 whole entry): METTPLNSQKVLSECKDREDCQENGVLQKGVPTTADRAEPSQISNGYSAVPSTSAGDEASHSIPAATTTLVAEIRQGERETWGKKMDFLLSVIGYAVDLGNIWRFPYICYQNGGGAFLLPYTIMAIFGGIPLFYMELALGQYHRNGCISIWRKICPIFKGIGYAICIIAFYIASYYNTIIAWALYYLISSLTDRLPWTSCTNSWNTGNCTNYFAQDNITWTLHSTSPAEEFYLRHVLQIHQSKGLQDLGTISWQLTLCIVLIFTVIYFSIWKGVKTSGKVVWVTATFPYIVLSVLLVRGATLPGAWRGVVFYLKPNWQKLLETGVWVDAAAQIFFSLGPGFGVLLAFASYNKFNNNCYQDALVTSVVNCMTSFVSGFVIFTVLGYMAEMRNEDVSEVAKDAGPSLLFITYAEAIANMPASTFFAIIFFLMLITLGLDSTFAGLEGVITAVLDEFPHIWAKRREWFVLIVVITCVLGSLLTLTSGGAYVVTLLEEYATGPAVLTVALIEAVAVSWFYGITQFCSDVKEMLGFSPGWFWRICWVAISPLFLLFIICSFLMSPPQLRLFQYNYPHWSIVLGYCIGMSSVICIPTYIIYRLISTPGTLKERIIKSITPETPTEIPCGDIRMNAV
Chain of 5-hydroxytryptamine receptor 7 (P34969 whole entry): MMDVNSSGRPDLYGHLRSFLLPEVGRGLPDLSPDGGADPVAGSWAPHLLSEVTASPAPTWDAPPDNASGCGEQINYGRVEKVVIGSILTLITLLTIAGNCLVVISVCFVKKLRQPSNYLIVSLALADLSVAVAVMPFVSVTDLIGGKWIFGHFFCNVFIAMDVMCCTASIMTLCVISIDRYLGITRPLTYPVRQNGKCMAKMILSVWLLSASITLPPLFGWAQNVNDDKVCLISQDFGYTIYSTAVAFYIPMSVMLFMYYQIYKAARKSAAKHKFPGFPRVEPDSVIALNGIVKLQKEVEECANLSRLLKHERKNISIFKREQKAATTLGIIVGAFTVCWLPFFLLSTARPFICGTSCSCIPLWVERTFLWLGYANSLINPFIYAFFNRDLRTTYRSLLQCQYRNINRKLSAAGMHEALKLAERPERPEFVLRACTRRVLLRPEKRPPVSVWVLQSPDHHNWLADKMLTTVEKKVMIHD
Chain of 5-hydroxytryptamine receptor 2A (P28223 whole entry): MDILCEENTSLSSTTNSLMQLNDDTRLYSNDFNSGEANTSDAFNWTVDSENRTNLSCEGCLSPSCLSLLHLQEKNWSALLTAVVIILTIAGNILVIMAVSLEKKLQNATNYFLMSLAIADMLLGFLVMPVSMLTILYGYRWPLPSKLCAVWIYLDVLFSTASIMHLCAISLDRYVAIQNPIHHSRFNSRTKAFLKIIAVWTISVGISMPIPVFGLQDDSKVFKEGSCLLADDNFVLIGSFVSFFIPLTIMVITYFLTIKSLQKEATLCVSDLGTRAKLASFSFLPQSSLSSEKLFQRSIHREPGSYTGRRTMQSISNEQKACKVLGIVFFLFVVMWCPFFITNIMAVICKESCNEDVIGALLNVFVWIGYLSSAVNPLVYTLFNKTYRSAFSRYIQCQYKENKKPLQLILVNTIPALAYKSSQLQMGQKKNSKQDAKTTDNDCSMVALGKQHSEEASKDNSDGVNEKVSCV
T1 sequence (P50406 whole entry): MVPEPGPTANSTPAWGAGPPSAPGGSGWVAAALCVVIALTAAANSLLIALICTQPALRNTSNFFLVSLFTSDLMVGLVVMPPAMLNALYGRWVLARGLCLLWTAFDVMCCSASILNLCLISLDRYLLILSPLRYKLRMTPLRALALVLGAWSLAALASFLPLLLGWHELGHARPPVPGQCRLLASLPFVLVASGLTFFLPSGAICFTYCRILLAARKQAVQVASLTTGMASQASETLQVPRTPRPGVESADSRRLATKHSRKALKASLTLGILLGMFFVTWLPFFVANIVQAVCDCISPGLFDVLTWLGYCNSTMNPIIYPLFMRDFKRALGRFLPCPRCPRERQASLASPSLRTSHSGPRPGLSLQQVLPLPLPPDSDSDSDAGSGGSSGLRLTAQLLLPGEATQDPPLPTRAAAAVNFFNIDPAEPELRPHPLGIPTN
Chain of 5-hydroxytryptamine receptor 1B (P28564 whole entry): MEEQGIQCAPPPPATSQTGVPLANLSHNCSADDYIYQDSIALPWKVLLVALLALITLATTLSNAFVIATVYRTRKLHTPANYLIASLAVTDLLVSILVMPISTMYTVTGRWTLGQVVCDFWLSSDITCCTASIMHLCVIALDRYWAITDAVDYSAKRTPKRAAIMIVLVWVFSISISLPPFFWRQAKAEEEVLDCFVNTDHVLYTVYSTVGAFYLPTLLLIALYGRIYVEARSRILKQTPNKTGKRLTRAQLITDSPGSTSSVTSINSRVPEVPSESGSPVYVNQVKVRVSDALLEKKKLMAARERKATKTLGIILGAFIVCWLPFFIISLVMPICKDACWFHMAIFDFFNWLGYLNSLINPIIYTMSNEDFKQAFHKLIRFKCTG
Chain of 5-hydroxytryptamine receptor 4 (O70528 whole entry): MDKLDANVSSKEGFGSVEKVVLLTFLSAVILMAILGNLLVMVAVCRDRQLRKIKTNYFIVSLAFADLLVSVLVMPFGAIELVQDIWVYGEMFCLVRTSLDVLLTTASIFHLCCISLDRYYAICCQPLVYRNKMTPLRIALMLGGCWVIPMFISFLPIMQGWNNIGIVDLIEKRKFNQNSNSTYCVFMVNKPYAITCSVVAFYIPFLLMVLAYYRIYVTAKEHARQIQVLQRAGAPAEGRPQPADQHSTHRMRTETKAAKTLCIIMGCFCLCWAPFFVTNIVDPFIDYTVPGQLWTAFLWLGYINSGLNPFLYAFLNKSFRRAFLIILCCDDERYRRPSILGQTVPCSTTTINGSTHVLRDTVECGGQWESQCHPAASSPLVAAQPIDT

`Cc1[nH]c2ccc(Oc3ccccc3[N+](=O)[O-])cc2c1C1=CCNCC1`: the IC50 in experiment [1] is 9 nM.

For `C1=C(c2c(-c3ccccc3)[nH]c3ccccc23)CCNC1`, the 50% inhibitory concentration (IC50) was 100 nM in experiment [2]; 50 nM in experiment [3]; above 1000 nM in [4]; above 1000 nM in experiment [5]; above 1000 nM in experiment [6]; 270 nM in experiment [7].

As for `COc1ccc2[nH]cc(C3=CCNCC3)c2c1` [RU-24969], the results for the IC50 in experiment [4], in experiment [5] and in experiment [7] were 20 nM, 6 nM and above 1000 nM, respectively.

Take `Cc1c(C2=CCNCC2)c2cc(Cl)ccc2n1C`: the IC50 in experiment [1] is 40 nM.

With `Cc1[nH]c2ccc(Br)cc2c1C1=CCNCC1`, the IC50 in experiment [2] turned out to be 420 nM; in [3], 400 nM; in experiment [4] it was 130 nM; in [9] it was 4800 nM; in experiment [1], 10 nM; in experiment [5], 75 nM. In addition, the half-inhibitory concentration (IC50) in experiment [6] came out at 660 nM; in experiment [11], 480 nM. In addition, the EC50 in experiment [8] was 2.7 nM. Besides, the Activity in experiment [10] worked out at 100%.

Consider `Cc1[nH]c2ccccc2c1C1=CCNCC1`, for which the IC50 in experiment [2] was 2900 nM; in experiment [3] it was 1500 nM; in [4] it was 1200 nM; in experiment [9], above 1000 nM; in experiment [1], 200 nM; in experiment [5], 890 nM. Also, the IC50 is 5700 nM in [6], 2300 nM in experiment [7], 1000 nM in experiment [13] and above 1000 nM in experiment [11]. Besides, the concentration for a half-maximal effect (EC50) in experiment [12] came to 1100 nM. Besides, the Activity in experiment [14] worked out at 78%.

With `CCCn1c(C)c(C2=CCNCC2)c2cc(Cl)ccc21`, the IC50 in experiment [1] was 80 nM.

Compound `Cc1[nH]c2ccc(OC(C)C)cc2c1C1=CCNCC1` registered a 50% inhibitory concentration (IC50) in experiment [1] of 100 nM.

Regarding `Cc1[nH]c2ccc(-c3ccccc3)cc2c1C1=CCNCC1`, the IC50 in experiment [2] was above 1000 nM; in experiment [3] it was above 1000 nM; in experiment [4], 390 nM; in experiment [9], above 1000 nM; in [1] it was 1000 nM; in experiment [5], 140 nM. For the same compound, the IC50 is above 1000 nM in experiment [6] and 3700 nM in experiment [11].

Regarding `N#Cc1ccc2[nH]cc(C3=CCNCC3)c2c1`, the IC50 in experiment [1] is 20 nM. Also, the EC50 in experiment [12] was determined as 130 nM. Further, the Activity in experiment [14] amounted to 44%.

As to `Cc1[nH]c2ccc(F)cc2c1C1=CCNCC1`, the IC50 in experiment [2] turned out to be 700 nM; in experiment [3], 950 nM; in experiment [4], 160 nM; in [9], 1900 nM; in experiment [1], 30 nM; in experiment [5], 200 nM. Besides, the IC50 was above 1000 nM in experiment [6] and 3100 nM in [11]. The EC50 in [8] is 5.3 nM. The Activity in [10] came out at 100%.

The compound `Cc1c(C2=CCNCC2)c2cc(Cl)ccc2n1S(=O)(=O)c1ccccc1` registered an IC50 in experiment [15] of 2 nM. Moreover, the Activity in experiment [16] amounted to 0%.

Take `Cc1[nH]c2ccc(NS(=O)(=O)c3ccccc3)cc2c1C1=CCNCC1`: the IC50 in experiment [15] was 29 nM. In addition, the EC50 in [12] came to 21 nM. The Activity in experiment [14] was found to be 60%.

On to `CCn1c(C)c(C2=CCNCC2)c2cc(Cl)ccc21`, for which the IC50 in [1] came to 100 nM.

Turning to `Cc1[nH]c2ccc(-c3ccsc3)cc2c1C1=CCNCC1`, the half-maximal inhibitory concentration (IC50) in [2] was above 1000 nM; in experiment [3], above 1000 nM; in experiment [4], 33 nM; in [9] it was above 1000 nM; in experiment [1], 700 nM; in [5], 12 nM. Also, the IC50 in [6] is above 1000 nM; in experiment [11], 690 nM.

On to `CSc1ccc2[nH]c(C)c(C3=CCNCC3)c2c1`, for which the IC50 in [1] was found to be 20 nM. For the same compound, in [12], the EC50 was 6.6 nM. Further, the Activity in [14] was determined as 58%.

For `Cc1[nH]c2ccc(OS(=O)(=O)C(F)(F)F)cc2c1C1=CCNCC1`, the IC50 in experiment [2] is 990 nM; in experiment [3], above 1000 nM; in experiment [4] it was 35 nM; in experiment [9], above 1000 nM; in [1], 50 nM; in experiment [5], 29 nM. Besides, the IC50 in [6] was above 1000 nM; in experiment [11], 1800 nM. Moreover, the EC50 in [12] was 32 nM. Moreover, the Activity in experiment [14] was 65%.

For the compound `Cc1[nH]c2ccc([N+](=O)[O-])cc2c1C1=CCNCC1`, the 50% inhibitory concentration (IC50) in [2] was above 1000 nM; in experiment [3], 1000 nM; in experiment [4], 310 nM; in experiment [9], above 1000 nM; in [1] it was 10 nM; in [5] it was 570 nM. The figures for the 50% inhibitory concentration (IC50) in experiment [6] and in [11] were 890 nM and above 1000 nM, respectively. Further, the concentration giving a half-maximal response (EC50) in experiment [12] was 32 nM. In addition, in experiment [14], the Activity stood at 28%.
